These results are taken from the EternaBench riboswitch data.

The subject of this data set is MS2 coat protein. In words: apparent Kd, MS2 coat protein; higher = weaker binding; RNA-MaP array; FMN 200 µM where present. The method in brief:
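SNAP-549-labelled MS2 coat protein, doubled from 0.7 or 1.5 nM to 3 µM, was titrated over designs transcribed by stalled E. coli RNA polymerase on Illumina sequencing-chip clusters. Titrations were run without and then with constant ligand in 100 mM Tris-HCl pH 7.5, 80 mM KCl, 4 mM MgCl2, BSA, DTT, yeast tRNA and Tween-20. The apparent Kd is the median of filtered per-cluster fits to green signal normalised to red-channel RNA signal and control-cluster median Fmax.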

Setting [1] is: designed as: OFF switch for flavin mononucleotide, no ligand.
[2] abbreviates: ligand present: flavin mononucleotide, designed as: OFF switch for flavin mononucleotide.
Where [3] appears, read: designed as: ON switch for flavin mononucleotide, no ligand.
Where [4] appears, read: ligand present: flavin mononucleotide, designed as: ON switch for flavin mononucleotide.

What is called apparent Kd is the concentration giving half-maximal binding under the conditions of the assay.

For “AUCAUGUCAGGAUAUGUGACAUGGAUCUUCGGAUCAAGAUCACAGAAGGGACAUGAGGAUCACCCAUGUCGAUC”, the “apparent Kd” value was 98.8 nM under setting [1] and 53.4 nM under setting [2].

For “GGUACUCAAAGAGUACCAAUACGAACAUGAGGAUCACCCAUGUAGGAUAUUCUACUCAAAGAGUAGCAGAAGGACAUGUGCCUA”, the “apparent Kd” value stood at 10.8 nM under setting [1] and 13.1 nM under setting [2].

Turning to “UUUAAUAUUAUAGGAUAUGGAUACGAUACGUAUCCAGAAGGGUGAUUAAACUAUAAUCUAUACAUGAGGAUCACCCAUGUUUAU”, the “apparent Kd” value reads like this: under setting [3], 212 nM; under setting [4], 44.7 nM.

On to “UACGACUUCGUAGGAUAUGUAUUUCAUUUCUACAUGAGGAUCACCCAUGUUUGCAUUUUUUUUUGACAGAAGGACGUAAUCGUA”, for which the “apparent Kd” value reads like this: under setting [3], 15.4 nM; under setting [4], 10.5 nM.

As to “UACCUCUCAGGAUAUGAGCAGCAGGACAUGAGGAUCACCCAUGUUAUAUAGGGUCCUGGUUUAGAAGGGAGCGAAU”, the “apparent Kd” value by setting is: under setting [1], 26 nM; under setting [2], 28.1 nM.

With “GAUAUUUUUUGAGGAUAUUCAUACACUGUAUACGGAGAAGGCAAACAAUCAUGAGGACAUGAGGAUCACCCAUGUUGUGACCAU”, the “apparent Kd” value came out at 19.5 nM under setting [3] and 13.5 nM under setting [4].

In the case of “AAGAAUAGAAAGAUUAAUAUGAAUACAUGAGGAUCACCCAUGUAGGAUAUCGACGUCAAUGACGUCGAGAAGGACAUAAAUAAU”, the “apparent Kd” value is, setting by setting: under setting [1], 9.7 nM; under setting [2], 9.09 nM.

For the sequence “GAGUUACAUGAGGAUCACCCAUGUUGUUUUGGAUAAGGAUAUAUGGUAGGAAGAGGAAUGAUAGAAGGUAUUAGGG”, the “apparent Kd” value under setting [3] is 29.9 nM and the “apparent Kd” value under setting [4] stood at 28.3 nM.

“CCUGCACAUGAGGAUCACCCAUGUCAGGAUAUCUCGCCGUCGGCUUGCCGACGGUAUUAGAGAAGGGACACGGG”: the “apparent Kd” value under setting [1] came to 29.3 nM and the “apparent Kd” value under setting [2] came to 26 nM.

“GUCGUGUUAGGAUAUGGCAACGGCUAGGAAACUAGUUGUUGUUAGAAGGAACAUGAGGAUCACCCAUGUAUGAC”: the “apparent Kd” value was 34.3 nM under setting [1] and 84.3 nM under setting [2].

As to “AUGUUACAUGAGGAUCACCCAUGUGAGGAUAUGUGUACCCGUAAAAAAGUGUCGGGCCAUAGAAGGCAUUUGGA”, the “apparent Kd” value reads like this: under setting [1], 48.4 nM; under setting [2], 49.9 nM.

Regarding “GGUCGUCUCAUUAACAUGAGGAUCACCCAUGUCAAAAGACAUGAGGAUAUGGAUCCUAAUUGGAUCCAGAAGGCAUGGACGACC”, the “apparent Kd” value was found to be 1110 nM under setting [3] and 60.4 nM under setting [4].

As for “ACGAUACAUGAGGAUCACCCAUGUUAGGAUAUACGCAUGCAUGCAUGCAUGCAUGCAAGUAGAAGGAACCAUGC”, the “apparent Kd” value by setting is: under setting [1], 27.5 nM; under setting [2], 26.8 nM.

As to “AAUUCGCGAGGAUAUACAUGAGGAUCACCCAUGUGUGUACGCAUGCACUUCAUAGGUUGUAGAAGGCGUGAGAU”, the “apparent Kd” value was found to be 19.7 nM under setting [1] and 29.4 nM under setting [2].

In the case of “UGAUAGGACAGAGGAUAUACAGAUAGGAUCUACUAUCAAACAAUCCUGACAUGAGGAUCACCCAUGUAGAAGGCUGUCCUAUCU”, the “apparent Kd” value came to 22.5 nM under setting [1] and 86.5 nM under setting [2].

Consider “CAGGAUAGAGGAUAUACGUAGAUACAGAUUCAUGUAAUCCUACAUGAGGAUCACCCAUGUAGAAGGCUAUCCUG”, for which the “apparent Kd” value is, setting by setting: under setting [1], 18 nM; under setting [2], 113 nM.

Take “UGGGCGAGCCCAGUACUCACACAUGAGGAUCACCCAUGUGACGAGGAUAUAGACAGCGAUGCGUGCUAGAAGGCGUCACGGUAG”: the “apparent Kd” value under setting [1] turned out to be 10.9 nM and the “apparent Kd” value under setting [2] worked out at 35.3 nM.

Take “AUGGACGUCGUAGGAUAUGUAGGAUUCUCGUACAUGAGGAUCACCCAUGUUGACGUCGAGGUCGGACAGAAGGGCGGUGUCUAU”: the “apparent Kd” value runs as follows: under setting [3], 20.9 nM; under setting [4], 8.65 nM.

As for “GCUGUCGCAUGAGGAUAUGGUCAGCUUUGCUGACCAGAAGGCAUGUCAAUAGACAUGAGGAUCACCCAUGUAGUAAAGACGGCU”, the “apparent Kd” value worked out at 313 nM under setting [3] and 32.4 nM under setting [4].

As for “GUAUCAUACCAAGGAUAUUUAGGACUUGUGUAGACAUGAGGAUCACCCAUGUGGCGUUAGUCACGGGAGAAGGUGGUAUGAUAC”, the “apparent Kd” value under setting [3] came out at 78.5 nM and the “apparent Kd” value under setting [4] came to 18.8 nM.

“AGUAAGAUGCAGAAGGUGUUAGCUAGAGCUACGACAUGAGGAUCACCCAUGUACAAAAGCCCGUACAAGGAUAUGCAUCUUACA”: the “apparent Kd” value was determined as 4.46 nM under setting [3] and 4.21 nM under setting [4].

For “UUAUUUAUGUAAGGAUAUCGAUGAUAUACGCAUCCGACAUGAGGAUCACCCAUGUUUUAUUUUGUCGAGAAGGUACAUUGUCGG”, the “apparent Kd” value under setting [3] turned out to be 57.8 nM and the “apparent Kd” value under setting [4] worked out at 57.1 nM.

Consider “UAGGACGUCGUAGGAUAUGUAGGAUAUUCCUACAUGAGGAUCACCCAUGUUGACAUGGAAGAAGGACAGAAGGACGAUGUCCAU”, for which the “apparent Kd” value under setting [3] was determined as 224 nM and the “apparent Kd” value under setting [4] was found to be 4.61 nM.

Take “GGAUUACAUGAGGAUCACCCAUGUGAGGAUAUCGAUGUCCCUAGCAGCGUGCGGGACUCGAGAAGGCACUUGGA”: the “apparent Kd” value is 47.5 nM under setting [1] and 248 nM under setting [2].

Take “GCCAUCGUAUGAGGAUAUGGCGCCGAAACGGUGCCAGAAGGCAUGUCAAUAGACAUGAGGAUCACCCAUGUGUUAUCGAUGGCA”: the “apparent Kd” value under setting [3] was determined as 134 nM and the “apparent Kd” value under setting [4] came out at 11.9 nM.

As to “AAAGUUGGUAGGCCCUCGGAACAUGAGGAUCACCCAUGUAAGGAGGAUAUGCCCGGUACCCGCUGGCAGAAGGCCUUAUAAUAA”, the “apparent Kd” value was found to be 10.5 nM under setting [1] and 61.6 nM under setting [2].

As for “GAACUGAAGCUUAGCUUUAGUCGUACAUGAGGAUCACCCAUGUAGGAUAUGGUAGGCAUAGCUUACUAGAAGGAUAGAGUGAUC”, the “apparent Kd” value reads like this: under setting [1], 198 nM; under setting [2], 69.6 nM.

Take “AUCUCGUCAGGAUAUUGGAUUUGGAUUGAAAGGUUUAGGUUUAAGAAGGGACAUGAGGAUCACCCAUGUCUGGU”: the “apparent Kd” value under setting [1] is 21.8 nM and the “apparent Kd” value under setting [2] turned out to be 21.5 nM.

In the case of “GCGGGAUGAGUCGUUGGUUCACAUGAGGAUCACCCAUGUAGGGAGGAUAUACAUCUGGUCCCGGAGUAGAAGGCCCUACAUCGG”, the “apparent Kd” value reads like this: under setting [1], 163 nM; under setting [2], 107 nM.

Take “UGGUACUAGGGAGGAUAUGGGAAGAUACAUGAGGAUCACCCAUGUUGAAGAAUGCCGAGAGGCAACUAGAAGGCCCUAGUACCU”: the “apparent Kd” value runs as follows: under setting [3], 137 nM; under setting [4], 9.13 nM.

Consider “GCGAUGAUCGAGAAGGCCACUACAUGAGGAUCACCCAUGUCGUGGUGUAUUGGAGGAUAUCGAUCGGCGUCUCAUGAGGACAUA”, for which the “apparent Kd” value is, setting by setting: under setting [1], 4.65 nM; under setting [2], 5.78 nM.

For “AUGCUAUACGAAGGAUAUGGUUACAUGAGGAUCACCCAUGUUAUUCUUGUUUUCUUGUUUAUGUUCCAGAAGGUCGUAUAGCUA”, the “apparent Kd” value was 47.3 nM under setting [1] and 38.2 nM under setting [2].

With “UUGGACGUCGUAGGAUAUGUAGGAUCUUCCUACAUGAGGAUCACCCAUGUUGACAUGGAAGAAGGACAGAAGGACGAUGUCCAU”, the “apparent Kd” value under setting [3] was found to be 6.88 nM and the “apparent Kd” value under setting [4] turned out to be 4.77 nM.

Regarding “UGCAGACGAGGAUAUAGAUUUAAGUACAUGAGGAUCACCCAUGUGCAUAUGUAUUUAGAUUUAGAAGGCGUCUGCA”, the “apparent Kd” value runs as follows: under setting [1], 482 nM; under setting [2], 469 nM.

For “AUCCCGCGAGGAUAUACAUGAGGAUCACCCAUGUAGGUUCUGGAUGGGCGAAAUUUGUGUAGAAGGCGCACCAA”, the “apparent Kd” value under setting [1] was 33.4 nM and the “apparent Kd” value under setting [2] was 26.1 nM.

As for “GCCAUCAUAUGAGGAUAUGACACCGAAACGGUGUCAGAAGGCAUGUCGAUAGACAUGAGGAUCACCCAUGUAUUAAUGAUGGCA”, the “apparent Kd” value is 1090 nM under setting [3] and 95.1 nM under setting [4].

Consider “CAUUCGUGUCUAGGAUAUGAGUGACAAGCGCGAGAUUUUCUCGCCGCUAGCUCAGAAGGAGACAUGAGGAUCACCCAUGUAAGG”, for which the “apparent Kd” value came to 60.1 nM under setting [1] and 11.8 nM under setting [2].

On to “GUAGCAUGCCAAGGAUAUUCAUAUAGUAGGCAAACAUGAGGAUCACCCAUGUAAUGAGAGCAGUGGGAGAAGGUGGGAUGCUAC”, for which the “apparent Kd” value is, setting by setting: under setting [3], 51.5 nM; under setting [4], 31.9 nM.

For the sequence “GUAGCGUAUGUAGGAUAUCGGUCAGUUUCUGAUCGAGAAGGACAUGAGGAUCACCCAUGUAAAUUACCGACUUUGUCGGGCUGC”, the “apparent Kd” value by setting is: under setting [1], 8.06 nM; under setting [2], 12.4 nM.

As for “UUAGCGUAAGUAAGGAUAUGCUGGUCGAAAGACCAGCAGAAGGUACAUGAGGAUCACCCAUGUUGAGUUGUUGC”, the “apparent Kd” value runs as follows: under setting [1], 20 nM; under setting [2], 24.3 nM.

For the sequence “GCGAAGAACGAGAAGGCCACAACAUGAGGAUCACCCAUGUCGUGGAGUAUUGGAGGAUAUCGUUAGGCGUCUCAUGAGGACAUA”, the “apparent Kd” value turned out to be 5.92 nM under setting [1] and 5.66 nM under setting [2].

Take “GGUGAAGCAGGAUAUGUGCCAAUAUACAUGAGGAUCACCCAUGUCAUGUAGGAACUGCGUAUAGAAGGGCUUCACC”: the “apparent Kd” value under setting [1] was determined as 37.6 nM and the “apparent Kd” value under setting [2] came to 63.5 nM.

With “AGCUACGUUUCGUAGCAGCUAGGUGAGGAUAUUAAAAUUUUCACAUGAGGAUCACCCAUGUAUGUGAAGAAGGCGCCUAGAAAG”, the “apparent Kd” value runs as follows: under setting [3], 53.7 nM; under setting [4], 7.76 nM.

For “CAUGUCCUCACAGGAUAUGCACCACUUUGUGGUGCAGAAGGGUGGUUACAUGAGGAUCACCCAUGUGGACAUGAUAUAUUUAAU”, the “apparent Kd” value by setting is: under setting [3], 93.7 nM; under setting [4], 1150 nM.

Regarding “UAUAACCGAGGAUAUACAUGAGGAUCACCCAUGUAAUGUAGUAUAAUGUAUGUAAAAUGUAGAAGGUGGGAUGU”, the “apparent Kd” value was found to be 54.4 nM under setting [1] and 47 nM under setting [2].

Take “CUAAAUCAUGUAGGAUAUGCAUGGCGAAGCUACGCAGAAGGACAUGAGGAUCACCCAUGUCUGUCCGACUGCGUACAGUCGGAC”: the “apparent Kd” value under setting [1] came out at 21.6 nM and the “apparent Kd” value under setting [2] was 114 nM.

On to “ACGGUGGUCACAGGAUAUCCGGCCCGCGGGCCUGGAGAAGGGUGACUCAGAACCACAUGAGGAUCACCCAUGUGCCUUGCCGUA”, for which the “apparent Kd” value by setting is: under setting [3], 250 nM; under setting [4], 48.7 nM.

Take “UAAUCGUUGCAGAAGGUUAUUAUUAUAACGUGACACUUAACAUGAGGAUCACCCAUGUUUUUGAUGAAGGAUAUGCAACGGUAG”: the “apparent Kd” value runs as follows: under setting [1], 8.04 nM; under setting [2], 7.71 nM.
